Screens: PubChem, several laboratories
Most compounds without a hit are left out; they make up all but 2.1% or so of the library.
Runt-SMMHC FRET – Runt domain-CBFb-SMMHC interaction inhibition; 220,000 compounds, 0.74% hits; inhibition, % at 20 µM; Cerulean-Runt/Venus-CBFb-SMMHC FRET ratio 530/480, 1 h; Q01196+Q13951;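 active = mean inhibition across duplicate retests at 20 µM reaching about 50%, limit read from the data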;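 note: 0% = DMSO wells and 100% = wells with excess untagged CBFb-SMMHC; inhibitors lower the FRET ratio by blocking Runt binding to CBFb-SMMHC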
Runt-CBFb FRET – blocks binding of human RUNX1 Runt domain to CBFb. Q01196+Q13951. Cerulean-Runt/Venus-CBFb FRET ratio 530/480, 1 h. inhibition, % at 20 µM. 220,000 compounds, 0.46% hits. AID 1496;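 active = inhibition over about 50% at 20 µM in the single-dose screen, limit read from the data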;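 note: 0% = DMSO wells and 100% = excess unlabeled CBFb competitor control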
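Assay system: Cerulean-Runt domain / Medium: Tris 50 mM pH 7.5, KCl, K2SO4, 0.01% BSA / Timing: protein complex preformed 1 h, compound exposure 1 h, room temperature, dark / Measured by: FRET, excitation 422 nm, emission at 530 and 480 nm / Evaluation: loss of energy transfer signal / Control set: 5 µM unlabeled CBFb as full-inhibition high control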
MEX-5 binding – C. elegans MEX-5 TCR-2 RNA binding activity | MEX-5/FITC-TCR2 RNA binding, fluorescence polarization; hits give low values | activity score (negative = inhibition of binding), % at 10 µM | Q9XUB2 | 300,000 compounds, 0.38% hits;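 active = inhibition past about -25% in most replicates, and total fluorescence under double the plate's negative control median, limit read from the data; inconclusive = replicates evenly split on the limit, or fluorescence at least double controls; inactive = too little inhibition in most replicates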;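 note: 0% = DMSO and -100% = 5 µM competing unlabeled TCR2 RNA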
Target sequence (Q9XUB2 whole entry, looked up): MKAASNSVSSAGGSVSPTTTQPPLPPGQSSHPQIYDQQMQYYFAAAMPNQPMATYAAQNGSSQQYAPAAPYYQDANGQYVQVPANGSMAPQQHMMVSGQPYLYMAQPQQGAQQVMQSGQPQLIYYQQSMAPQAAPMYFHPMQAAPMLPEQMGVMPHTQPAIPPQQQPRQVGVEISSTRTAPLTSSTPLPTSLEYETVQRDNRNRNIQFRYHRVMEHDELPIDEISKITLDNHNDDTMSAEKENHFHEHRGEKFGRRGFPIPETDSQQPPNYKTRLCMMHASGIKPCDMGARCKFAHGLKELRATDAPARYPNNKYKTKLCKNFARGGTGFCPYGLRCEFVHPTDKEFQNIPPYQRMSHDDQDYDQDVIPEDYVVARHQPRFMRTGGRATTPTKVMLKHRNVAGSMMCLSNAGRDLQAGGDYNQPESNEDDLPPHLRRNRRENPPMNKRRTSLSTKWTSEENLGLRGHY
RanGTP-Impb inh – disruptors of Ran-importin-beta complex formation – biochemical, FRET, CFP-Ran, YFP-importin-beta, homogeneous, primary screen. inhibition, % (test concentration not listed). 300,000 compounds, 1.1% hits. cell-free CFP-Ran/YFP-importin-beta FRET ratio;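 active = more than half of the replicate wells show a fall in the fluorescence ratio signal beyond about 16%, limit read from the data, passing the limit was not always enough; inconclusive = exactly half of the replicate wells pass the set limit; inactive = fewer than half of replicates pass the limit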;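 note: 0% = DMSO wells and 100% = Ran loaded with GDP instead of GTP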
proKLK7 act – activates the human kallikrein-7 zymogen | activation, % at 7 µM | 370,000 compounds, 0.9% hits | purified proKLK7, EDANS-DABCYL substrate fluorescence; 100% is mature enzyme control, 0% vehicle | P49862;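 active = activation above the mean of all tested compounds plus 3 SD, computed per campaign excluding outliers beyond control limits, cut at about 13% in these data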
Target sequence (P49862 whole entry, looked up): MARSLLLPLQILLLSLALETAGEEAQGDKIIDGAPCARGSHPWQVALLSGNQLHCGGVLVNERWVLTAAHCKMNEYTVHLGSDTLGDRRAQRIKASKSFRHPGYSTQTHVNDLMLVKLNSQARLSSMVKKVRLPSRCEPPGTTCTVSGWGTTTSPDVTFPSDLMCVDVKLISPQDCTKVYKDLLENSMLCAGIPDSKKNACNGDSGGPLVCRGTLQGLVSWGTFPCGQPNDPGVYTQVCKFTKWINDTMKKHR
KLK7 act conf – proKLK7 activation, confirmation; shares compounds with proKLK7 act; purified proKLK7, EDANS-DABCYL substrate fluorescence; scaled: vehicle 0, mature enzyme 100; activation, % at 7 µM; 3,200 compounds, 68% hits; AID 686949;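 active = activation, as change over the incubation, above the mean of all tested compounds plus 3 SD, cut at about 13% in these data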
EDANS-DABCYL int – counter-screen for kallikrein-7 activators: EDANS-DABCYL optical interference; 3,200 compounds, 80% hits; activation, % at 7 µM; shares compounds with proKLK7 act; AID 686952; EDANS-DABCYL substrate fluorescence interference, no enzyme, 4 h; solvent 0%, active enzyme control 100%;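 active = activation above the all-compound mean plus 3 SD, ignoring values outside control-based bounds, cut at about 4.8% in these data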;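 note: value is the 4 h activation minus the activation read at time zero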
EDANS interf – EDANS fluorescence interference in dose response, no enzyme | shares compounds with proKLK7 act | EDANS-DABCYL peptide fluorescence interference | EC50, µM | 250 compounds, 20% hits | AID 720493;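 active = compounds that raise the fluorescence signal in this interference counterscreen, with EC50 at or below 10 µM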;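 note: intact quenched peptide substrate alone read at 355 nm excitation and 520 nm emission; signal is fluorescence gain from T0 to T4 after four hours at room temperature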
Numbers without * were called inactive; ? = inconclusive; nt = not tested or not shown.

SMILES	Runt-SMMHC FRET	Runt-CBFb FRET	MEX-5 binding	RanGTP-Impb inh	proKLK7 act	KLK7 act conf	EDANS-DABCYL int	others
Clc1cccc(-c2cccc3nccn23)c1	nt	nt	nt	nt	8	nt	nt
CCCCNC1=CC(=O)C(=O)c2ccccc21	nt	nt	0	?	0	nt	nt
CCC(=O)c1ccc(OCC(=O)OC(C)C(=O)Nc2c(C)n(C)n(-c3ccccc3)c2=O)cc1 (centres undefined)	nt	nt	nt	nt	0	nt	nt
O=C(NCCc1cn2cccnc2n1)C1CCC(=O)N(Cc2ccccc2F)C1 (centres undefined)	nt	nt	nt	nt	35*	27*	24*
O=C(c1ccco1)N1CCN(Cc2cccc3ccccc23)CC1	nt	nt	-4	1	-1	nt	nt
Cn1c(=O)[nH]c(=O)c2c1nc([N+](=O)[O-])n2Cc1ccccc1	5	6	1	-1	0	nt	nt
CCC(=O)c1cc2c(C)cc(=O)oc2c(C)c1OC(=O)C(C)C	19	0	1	7	139*	155*	179*
NC1=NC2(CS1)CSC(N)=N2	nt	nt	nt	nt	0	nt	nt
COC(=O)CN1CCN(C(=O)c2nocc2C)CC1	nt	nt	nt	nt	0	nt	nt
Cc1cc2nc(C(C)(C)C)c(CC3CCCCC3)n2c(C)c1Br	nt	nt	nt	nt	0	nt	nt
COc1cc2c(cc1OC)CN(C(=O)Cc1ccccc1)CC2	nt	nt	-3	-1	0	nt	nt
O=c1oc2cc(O)ccc2c2ccccc12	-32	-3	-3	0	-1	nt	nt
COc1ccc(C#Cc2c(C=O)n(C)c3ccccc23)cc1	nt	nt	nt	nt	-26	nt	nt
Cc1nc2nc(N)nc(OCc3ccccc3)c2nc1C	nt	nt	-1	0	59*	75*	80*
O=S(=O)(c1cccc(-c2cn3cccnc3n2)c1)N1CCOCC1	3	1	nt	nt	30*	71*	67*
COC(=O)[C@@]12C[C@@H](CC(=O)NCCC(C)C)C(=O)N(Cc3ccccc3)C1=CCC(C)(C)C2	nt	nt	nt	nt	0	nt	nt
CC(C)OC(=O)CC(=O)CSc1nc2c(c(-c3cccs3)c1C#N)CCC2	7	6	0	?	15*	11	12*
CSc1nc(N2CCOCC2)nc2ccc(C)cc12	nt	nt	0	10	35*	-31	-43
CCOC(=O)CC(=O)Nc1cc2ccc(OC)c(OC)c2cc1C(=O)OCC	nt	nt	nt	nt	16*	-24	-25
CC1COc2c(N3CCN(C)CC3)c(F)cc3c(=O)c(C(=O)O)cn1c23 (centres undefined)	nt	nt	2	?	160*	32*	34*
O=c1cc(C(F)F)oc2c1ccc1ccccc12	-1	-2	1	1	17*	18*	19*
COc1cc2ccc(=O)oc2c(O[C@@H]2O[C@H](CO)[C@@H](O)[C@H](O)[C@H]2O)c1O	nt	nt	-6	119*	68*	69*	67*
Cc1cc(NC(=O)COC(=O)CCNS(=O)(=O)c2cccc(C(F)(F)F)c2)no1	1	-1	0	0	0	nt	nt
CCc1cc(=O)oc2cc(C)c(CN3CCCC3)c(O)c12	-21	-4	-1	-7	-2	nt	nt
Cc1ccc2nc(NC(=O)c3ccc(Cn4cc(Cl)cn4)o3)sc2c1	2	-1	3	-1	57*	-100	-81
SMILES	Runt-SMMHC FRET	Runt-CBFb FRET	MEX-5 binding	RanGTP-Impb inh	proKLK7 act	KLK7 act conf	EDANS-DABCYL int	others
COc1ccc(CNC(=S)NNC(=O)c2cc3ccccc3o2)cc1	nt	nt	1	1	17*	21*	21*
COc1ccc(OC)c(NC(=O)COC(=O)CCCN=C2NS(=O)(=O)c3ccccc32)c1	nt	nt	nt	nt	-1	nt	nt
CC(=O)Nc1ccc(NC(=O)C(C)OC(=O)c2ccc(N(C)C)cc2)cc1 (centres undefined)	nt	nt	-1	2	0	nt	nt
COc1ccc([C@H]2CC(=O)C=C(c3ccc(F)cc3OCc3ccccc3)C2)cc1OC	nt	nt	nt	nt	0	nt	nt
CNc1ccc(-c2cccc(C(C)=O)c2)cn1	nt	nt	nt	nt	-1	nt	nt
Cc1nc(/C=C\C(=O)O)c2cc(C)oc2n1	1	0	0	5	13*	20*	22*
COc1ccccc1-c1cnc(C(O)c2ccc(CN3CCCC3)cc2)[nH]1 (centres undefined)	nt	nt	nt	nt	0	nt	nt
O=C(c1ccco1)[C@@H]1[C@@H]2C(=O)N(c3ccc(Br)cc3)C(=O)[C@@H]2C2c3ccccc3C=CN21 (some centres undefined)	-56	-20	nt	nt	-2	nt	nt
COc1cccc(CNC(=O)c2ccc(NC(=O)CC3SC(N4CCCC4)=NC3=O)cc2)c1 (centres undefined)	nt	nt	nt	nt	0	nt	nt
Cc1ccc(S(=O)(=O)N2CCOCC2)cc1NC(=O)CSc1nnc(COc2ccccc2F)n1N	nt	nt	nt	nt	1	nt	nt
COC(=O)C1=CNC=C(C(=O)OC)C1c1ccccc1Cl	146*	72*	nt	nt	66*	65*	75*
O=c1oc2ccccc2cc1-c1csc(NN=C2CCCCC2)n1	31	9	1	10	-1	nt	nt
CCOc1ccc2nc3sc(C(=O)N4CCOCC4)c(N)c3cc2c1	nt	nt	?	-4	13*	8	6.6*
COc1ccc2nc(-c3ccc(Cl)cc3)cc(C(=O)O)c2c1	0	-1	-1	-4	25*	27*	44*
Cc1[nH]c2ccccc2c1/C=C(\C#N)S(=O)(=O)c1ccccc1	2	0	-1	-3	14*	-2	-5
CCCCc1c(O)nc(SCC(=O)N2CCOCC2)n(-c2ccc(C)cc2)c1=O	nt	nt	nt	nt	0	nt	nt
NC(=O)c1ccc(-n2nnnc2SCC(=O)Nc2ccc(F)cc2)cc1	nt	nt	3	-3	0	nt	nt
CC(=O)Nc1ccc2nc(-c3ccncc3)[nH]c2c1	-7	2	-3	-4	22*	17*	21*
CCN(CC)C(=O)[C@H]1C[C@H](CC(=O)NC(C)(C)C)C(=O)N2CCc3c([nH]c4cc(-c5ccco5)ccc34)[C@]12C	nt	nt	nt	nt	109*	57*	65*
CCOC(=O)c1cc2ccc(OC)c(OC)c2c(=O)s1	1	-1	1	5	0	nt	nt
CCOc1ccc2[nH]c(=O)c(CN(Cc3nnnn3Cc3ccco3)C3CCCCC3)cc2c1	-24	46	0	1	3	nt	nt
CNc1ccc(-c2cccc(CO)c2)cn1	nt	nt	nt	nt	20*	24*	16*	EDANS interf=>70
